Compound activity deposited in PubChem by several laboratories.
Mdm2 MdmX PPI: human Mdm2/MdmX binding inhibition. O15151+Q00987. SaOS-2 split-luciferase Mdm2/MdmX complementation, luminescence. 3% of 330,000 active. inhibition, % at 8 µM;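 active = inhibition of at least 50% at 8 µM in the primary screen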
XBP1 UPR activ: adaptive UPR (XBP1) activation; CHO-XBP1 luciferase reporter, IRE1-XBP1 UPR activation, luminescence; percent of tunicamycin response, DMSO as zero; 0.33% of 330,000 active; AID 463104; activation, % at 20 µM;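 active = versus positive control, 20 µM dose yields 30% or more activation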
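Material: IRE1-XBP1 luciferase reporter CHO line / Quantity: one thousand reporter cells per well / Buffer or medium: F12 with 10% serum / Compound: 20 µM single concentration, DMSO 1% / Times: 6 h treatment, 37 °C / Detection: Steady-Glo luciferase glow luminescence, 10 min after reagent addition / Benchmarks: tunicamycin high, DMSO low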
Mdm2 ligase inh: Mdm2 E3 ligase (human) inhibition; Q00987; cell-based MDM2 ubiquitination luciferase reporter, 2 h; 0 = plate control, 100 = twice control, blank-subtracted; signal enhancement, % at 5 µM; 0.11% of 210,000 active;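 active = signal enhancement of 30% or more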;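 also: luminescence tracks abundance of the self-degrading MDM2-luciferase fusion protein; higher signal means inhibition of MDM2 E3 ligase activity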
Target sequence (Q00987 whole entry, looked up, the tested form may be a part): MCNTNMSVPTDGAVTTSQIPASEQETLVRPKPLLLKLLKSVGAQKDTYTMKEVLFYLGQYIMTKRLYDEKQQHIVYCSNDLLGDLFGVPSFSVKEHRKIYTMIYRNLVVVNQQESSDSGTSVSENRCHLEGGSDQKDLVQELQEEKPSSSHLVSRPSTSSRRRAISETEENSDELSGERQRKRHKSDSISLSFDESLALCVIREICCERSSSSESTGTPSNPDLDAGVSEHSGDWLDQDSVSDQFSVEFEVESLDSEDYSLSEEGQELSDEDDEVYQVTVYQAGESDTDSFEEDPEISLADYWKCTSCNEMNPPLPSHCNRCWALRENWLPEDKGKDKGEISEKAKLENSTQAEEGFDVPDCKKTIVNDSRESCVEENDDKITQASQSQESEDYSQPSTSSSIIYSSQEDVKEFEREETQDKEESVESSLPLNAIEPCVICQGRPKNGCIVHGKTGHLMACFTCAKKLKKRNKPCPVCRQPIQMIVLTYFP
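Test system: stable mammalian line carrying autodegrading MDM2–luciferase fusion reporter; quantity: 2000 cells in each well; times: 4 h cell settling then 2 h compound exposure, 37 °C; detection: luminescence with SteadyLite reagent, 15 min at room temperature; evaluation: percent signal gain over controls, blank-subtracted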
B2AR ag: human beta-2 adrenergic receptor agonism by FAP; Am2.2-beta2AR cells, FAP receptor internalization, flow cytometry; 0.43% of 340,000 active; response, % (test concentration not listed);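 active = response above a set limit, near 3 SD of response in nonfluorescent compounds, cut at about 42% in these data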
UPR CHOP act: apoptotic UPR (CHOP) activation; CHO-CHOP luciferase reporter, luminescence; percent of tunicamycin response over DMSO baseline; activation, % at 10 µM; 0.34% of 330,000 active; AID 449763;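 active = at 10 µM dose, activation of 40% or more, normalized to positive control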
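Material: CHO-CHOP cells, stable luciferase reporter of PERK-eIF2a-CHOP signalling; quantity: 500 reporter cells seeded per well; buffer or medium: F12 medium containing 10% fetal bovine serum; compound: one dose, 10 µM in 0.5% DMSO; incubation: 6 h compound treatment, 37 °C; measured by: Steady-Glo luciferase luminescence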
Dynein cargo inh: dynein cargo transport inhibition; AID 1381; 3617.4 mouse cells, GR-EGFP nuclear translocation imaging; test concentration mostly 20 µM; stimulated with dexamethasone, 1 µM; stronger effect = lower value; 0.47% of 220,000 active; z-score, hits read low;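 active = plate z-score of nuclear minus cytoplasmic receptor signal below a set negative limit, without overly bright fluorescence or cell loss, cut at about -3.5 in these data, passing the limit was not always enough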;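 also: z-score of nuclear minus cytoplasmic ring GR-EGFP intensity difference per well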
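Also added: dexamethasone, 1.0 µM final. Medium: tet-free, stripped-serum medium. Detection: fixed, Hoechst-stained cells imaged at 10x for EGFP. Read-out: nuclear-to-cytoplasmic GR-EGFP distribution per well. Times: induction 48 h, compound 1 h, agonist 30 min.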
UPR XBP1 confirm: adaptive UPR (XBP1) activation, confirmed. shares compounds with XBP1 UPR activ. CHO-XBP1 IRE1-XBP1 luciferase reporter, luminescence. 63% of 1,000 active. activation, % at 20 µM;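 active = reporter signal at least 30% of the positive control's activation in two or more of four replicate wells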
Large screens that a line does not name were inactive (follow-up assays come after a bar, where shown). In the library only some 3.7% were active in any assay of this set; here they are far more common.

Cc1ccc(C(=O)Nc2cc(S(=O)(=O)N3CCOCC3)ccc2N2CCCC2)cc1	XBP1 UPR activ 35 (no result: Mdm2 ligase inh, Dynein cargo inh) | UPR XBP1 confirm 38
Cc1c(CCOC(=O)C23CC4(C)CC(C)(CC(C)(C4)C2)C3)sc[n+]1CC(=O)c1ccccc1	XBP1 UPR activ 40 | UPR XBP1 confirm 65
COc1cc(/C=N/NC(=O)NC23CC4CC(CC(C4)C2)C3)ccc1OCC(N)=O	XBP1 UPR activ 38 (no result: Mdm2 ligase inh, Dynein cargo inh) | UPR XBP1 confirm inactive
COCc1cc(C)nc(SCC(=O)c2ccc(O)c(O)c2)c1C#N	XBP1 UPR activ 41 | UPR XBP1 confirm 43
Cc1c(Br)c([N+](=O)[O-])nn1CC(=O)NCCc1c[nH]c2ccccc12	none
O=C(Nc1cccc(Cl)c1)Nc1cccc(Cl)c1	none
Cc1onc(-c2ccccc2)c1C(=O)N(CC(C)C)c1c(N)n(CC(C)C)c(=O)[nH]c1=O	none (no result: Mdm2 ligase inh, Dynein cargo inh)
COC(=O)c1ccc(N2CCN(C)CC2)c(NC(=O)c2ccc(-c3ccc(Cl)cc3)o2)c1	XBP1 UPR activ 45 (no result: Mdm2 ligase inh, Dynein cargo inh) | UPR XBP1 confirm inactive
Cc1ccc(C)c(N2CCN(C(=O)c3cc(S(=O)(=O)N4CCOCC4)ccc3F)CC2)c1	XBP1 UPR activ 33 | UPR XBP1 confirm inactive
Cc1nn(CC(=O)NC(=O)c2ccccc2)c(C)c1[N+](=O)[O-]	none (no result: Mdm2 ligase inh, Dynein cargo inh)
COc1ccc(OC)c(Nc2nc(NCc3ccco3)nc(N)c2[N+](=O)[O-])c1	XBP1 UPR activ 55 | UPR XBP1 confirm 62
CNC(=S)N(CCN(C)C)Cc1cc2cc3c(cc2[nH]c1=O)OCO3	none (no result: Mdm2 ligase inh, Dynein cargo inh)
COc1ccc(-c2cc3c(=O)n(CC(=O)NCc4ccccc4OC)ncn3n2)cc1	none (no result: Mdm2 ligase inh, Dynein cargo inh)
CCNC(=O)c1c(NC(=O)c2cc(-c3cc(C)ccc3O)n[nH]2)sc2c1CCCC2	XBP1 UPR activ 42 | UPR XBP1 confirm 75
CC(C)CCn1c(=O)c(C(=O)N/N=C/c2cccc(F)c2)c(O)c2ccccc21	XBP1 UPR activ 37 | UPR XBP1 confirm inactive
COc1ccc(CNc2nc(-c3ccccc3)nn2C(=O)c2ccc([N+](=O)[O-])cc2)cc1	XBP1 UPR activ 33 | UPR XBP1 confirm inactive
C/C(=N\NC(=O)c1nnn(-c2nonc2N)c1-c1cccs1)c1cccc(O)c1	none (no result: Mdm2 ligase inh, Dynein cargo inh)
COc1cccc(C(=O)Nc2ccc3c(c2)C(=O)c2ccccc2C3=O)c1	XBP1 UPR activ 91 | UPR XBP1 confirm inactive
Cc1ccc(OCC(=O)N/N=C2\CC(=O)CC(C)(C)C2)c(Br)c1	none (no result: Mdm2 ligase inh, Dynein cargo inh)
COc1cc(/C=C/c2ccc3cccc(OC)c3n2)c(O)c([N+](=O)[O-])c1	none
COc1ccc(/C=C/C(=O)c2ccc(C)c([N+](=O)[O-])c2)cc1O	none
Clc1ccc2nc(-c3cccc(SC4CCCCC4)c3)c(NCc3ccccc3)n2c1	none (no result: Mdm2 ligase inh, Dynein cargo inh)
COc1ccc(C)cc1NCc1cc(=O)oc2cc(-c3ccccc3)c(O)cc12	XBP1 UPR activ 53 | UPR XBP1 confirm inactive
N#Cc1ccc(-c2ccc(Cl)cc2)nc1SCC(=O)c1cccc(Cl)c1	XBP1 UPR activ 122 | UPR XBP1 confirm 369
O=C(Nc1ccccc1)N1CCN(S(=O)(=O)c2ccccc2)CC1	none
Nc1cccc2c1C(=O)N(C(=O)c1ccco1)C2=O	none
COCOc1cc(O)c(C(=O)/C=C/c2ccccc2)c(OCOC)c1	XBP1 UPR activ 40 (no result: Mdm2 ligase inh, Dynein cargo inh) | UPR XBP1 confirm inactive
CCN(C(=O)c1cccc(S(=O)(=O)N2CCCCC2)c1)C1CCS(=O)(=O)C1 (stereo unspecified)	none (no result: Mdm2 ligase inh, Dynein cargo inh)
Cc1cc(C(=O)NNC(=O)c2ccccc2[N+](=O)[O-])c(C)o1	XBP1 UPR activ 59 (no result: Mdm2 ligase inh, Dynein cargo inh) | UPR XBP1 confirm inactive
COc1ccc(CCC(=O)OCC(=O)NCc2ccccc2)cc1	none (no result: Mdm2 ligase inh, Dynein cargo inh)
O=C(Cn1c2ccc(F)cc2c2nc3n(c(=O)c21)CCS3)Nc1ccc(Cl)cc1F	XBP1 UPR activ 82 | UPR XBP1 confirm 34
O=C(CCS(=O)(=O)c1cc2c(cc1Cl)NC(=O)CO2)NCc1ccc(F)cc1	none (no result: Mdm2 ligase inh, Dynein cargo inh)
CCOC(=O)C(C#N)(Cc1cc(OC)cc(OC)c1)Cc1cc(OC)cc(OC)c1	none (no result: Mdm2 ligase inh, Dynein cargo inh)
O=C(CCc1nnc2n(Cc3ccc(F)cc3)c(=O)c3ccccc3n12)N1CCN(c2ccccn2)CC1	none (no result: Mdm2 ligase inh, Dynein cargo inh)
NC(=O)c1ccc(NC(=O)COC(=O)c2c[nH]c3ccccc23)cc1	none (no result: Mdm2 ligase inh, Dynein cargo inh)
O=C(NCC1OCCc2ccccc21)c1ccc(NC(=O)c2ccc(Cl)cc2)cc1 (stereo unspecified)	XBP1 UPR activ 38 | UPR XBP1 confirm inactive
